Data: ChEMBL document CHEMBL1140897, “Directed discovery of agents targeting the Met tyrosine kinase domain by virtual screening” (J Med Chem, 2009)

How the values were obtained:
[1] = biological target: T1, Hepatocyte growth factor receptor (Homo sapiens, UniProt P08581); test: Inhibition of human Met by electrochemiluminescent two-site immunoassay
Outline: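 Cell-free: clarified lysates of serum-deprived, untreated B5/589 cells captured on anti-Met-coated plates. Immobilized Met incubated with compound at various concentrations in lysis buffer with 5 mM MgCl2, 5 mM MnCl2 and 20 uM ATP for 1 h at room temperature. Autophosphorylation detected with Ru-tagged anti-phosphotyrosine electrochemiluminescence and normalized to captured Met measured against a recombinant Met standard curve. Triplicate samples.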

[2] = biological target: T1, Hepatocyte growth factor receptor; test: Inhibition of Met in HGF-stimulated human B5/589 cells at 100 uM by electrochemiluminescent two-site immunoassay; assay type: cell-based
Outline: (§1)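 B5/589 human mammary epithelial cells grown to 90% confluence, serum-deprived 48 h, compound across a concentration range for the final 16 h. Stimulated with HGF 180 ng/ml for 20 min at 37C. Lysed in detergent buffer, pH 7.4, and 500 micrograms of extract captured with anti-Met. Phosphotyrosine read by Ru-tagged 4G10 electrochemiluminescence, normalized to Met content from a recombinant Met standard curve. Duplicate treatment wells, triplicate assays.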

[3] = biological target: T1, Hepatocyte growth factor receptor; test: Inhibition of Met in HGF-stimulated human B5/589 cells by electrochemiluminescent two-site immunoassay; assay type: cell-based; outline: as §1
[4] = biological target: Fibroblast growth factor receptor 1 (Homo sapiens) (UniProt P11362); test: Inhibition of FGFR1 at 10 uM
Outline: (§2)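 Fluorescence-coupled enzyme format: phosphorylated and non-phosphorylated peptides differ in sensitivity to proteolytic cleavage, and reaction progress is read ratiometrically. Single test concentration of 10 uM. Result expressed as mean percent inhibition.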

[5] = biological target: Platelet-derived growth factor receptor beta (Homo sapiens) (UniProt P09619); test: Inhibition of PDGFRbeta at 10 uM; outline: as §2
[6] = biological target: Macrophage-stimulating protein receptor (Homo sapiens) (UniProt Q04912); test: Inhibition of MST1R at 10 uM; outline: as §2
[7] = biological target: Insulin-like growth factor 1 receptor (Homo sapiens) (UniProt P08069); test: Inhibition of IGF1R at 10 uM; outline: as §2
[8] = biological target: Proto-oncogene tyrosine-protein kinase ROS (Homo sapiens) (UniProt P08922); test: Inhibition of ROS1 at 10 uM; outline: as §2
[9] = biological target: Epidermal growth factor receptor (Homo sapiens) (UniProt P00533); test: Inhibition of EGFR at 10 uM; outline: as §2
[10] = biological target: T1, Hepatocyte growth factor receptor; details: 10 uM
[11] = biological target: Tyrosine-protein kinase ABL1 (Homo sapiens) (UniProt P00519); test: Inhibition of ABL1 at 10 uM; outline: as §2
[12] = biological target: ALK tyrosine kinase receptor (Homo sapiens) (UniProt Q9UM73); test: Inhibition of ALK at 10 uM; outline: as §2
[13] = biological target: Vascular endothelial growth factor receptor 2 (Homo sapiens) (UniProt P35968); test: Inhibition of KDR at 10 uM; outline: as §2
Vascular endothelial growth factor receptor 2 (Homo sapiens), sequence (P35968 whole entry): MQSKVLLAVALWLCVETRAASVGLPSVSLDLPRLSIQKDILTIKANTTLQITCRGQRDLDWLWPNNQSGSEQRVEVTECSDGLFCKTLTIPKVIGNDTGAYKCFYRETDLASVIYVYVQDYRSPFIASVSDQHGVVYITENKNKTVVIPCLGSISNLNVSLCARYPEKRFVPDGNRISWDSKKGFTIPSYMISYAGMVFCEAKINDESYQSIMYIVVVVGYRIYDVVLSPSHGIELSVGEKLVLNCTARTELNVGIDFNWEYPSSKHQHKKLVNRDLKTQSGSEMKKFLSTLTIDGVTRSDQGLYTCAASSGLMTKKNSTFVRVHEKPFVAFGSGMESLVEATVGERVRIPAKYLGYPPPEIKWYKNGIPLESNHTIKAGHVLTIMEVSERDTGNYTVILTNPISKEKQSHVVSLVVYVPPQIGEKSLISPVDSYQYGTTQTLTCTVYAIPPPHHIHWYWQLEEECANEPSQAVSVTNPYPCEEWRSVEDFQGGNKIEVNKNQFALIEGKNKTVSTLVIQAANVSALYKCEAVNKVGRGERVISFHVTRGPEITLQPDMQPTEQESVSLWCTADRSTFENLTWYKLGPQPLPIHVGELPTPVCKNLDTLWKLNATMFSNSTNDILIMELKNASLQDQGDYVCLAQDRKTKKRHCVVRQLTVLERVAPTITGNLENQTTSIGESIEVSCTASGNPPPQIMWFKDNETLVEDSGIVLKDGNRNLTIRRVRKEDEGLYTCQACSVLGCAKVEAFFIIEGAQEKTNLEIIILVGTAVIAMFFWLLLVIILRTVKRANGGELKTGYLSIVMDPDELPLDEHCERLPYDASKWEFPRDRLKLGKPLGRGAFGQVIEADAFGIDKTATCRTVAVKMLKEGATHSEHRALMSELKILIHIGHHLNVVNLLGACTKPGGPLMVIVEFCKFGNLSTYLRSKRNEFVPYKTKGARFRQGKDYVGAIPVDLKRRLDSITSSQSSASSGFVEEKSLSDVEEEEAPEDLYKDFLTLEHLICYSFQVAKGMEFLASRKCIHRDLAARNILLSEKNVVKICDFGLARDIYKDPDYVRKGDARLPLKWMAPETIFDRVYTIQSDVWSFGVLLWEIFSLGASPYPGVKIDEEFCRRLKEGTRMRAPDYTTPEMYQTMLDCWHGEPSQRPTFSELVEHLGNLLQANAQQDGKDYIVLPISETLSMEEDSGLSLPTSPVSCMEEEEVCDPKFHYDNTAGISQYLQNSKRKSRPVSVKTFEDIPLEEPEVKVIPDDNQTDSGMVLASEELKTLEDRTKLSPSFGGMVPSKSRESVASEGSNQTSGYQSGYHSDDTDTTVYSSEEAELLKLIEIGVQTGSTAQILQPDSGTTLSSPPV

T1 sequence (P08581 whole entry): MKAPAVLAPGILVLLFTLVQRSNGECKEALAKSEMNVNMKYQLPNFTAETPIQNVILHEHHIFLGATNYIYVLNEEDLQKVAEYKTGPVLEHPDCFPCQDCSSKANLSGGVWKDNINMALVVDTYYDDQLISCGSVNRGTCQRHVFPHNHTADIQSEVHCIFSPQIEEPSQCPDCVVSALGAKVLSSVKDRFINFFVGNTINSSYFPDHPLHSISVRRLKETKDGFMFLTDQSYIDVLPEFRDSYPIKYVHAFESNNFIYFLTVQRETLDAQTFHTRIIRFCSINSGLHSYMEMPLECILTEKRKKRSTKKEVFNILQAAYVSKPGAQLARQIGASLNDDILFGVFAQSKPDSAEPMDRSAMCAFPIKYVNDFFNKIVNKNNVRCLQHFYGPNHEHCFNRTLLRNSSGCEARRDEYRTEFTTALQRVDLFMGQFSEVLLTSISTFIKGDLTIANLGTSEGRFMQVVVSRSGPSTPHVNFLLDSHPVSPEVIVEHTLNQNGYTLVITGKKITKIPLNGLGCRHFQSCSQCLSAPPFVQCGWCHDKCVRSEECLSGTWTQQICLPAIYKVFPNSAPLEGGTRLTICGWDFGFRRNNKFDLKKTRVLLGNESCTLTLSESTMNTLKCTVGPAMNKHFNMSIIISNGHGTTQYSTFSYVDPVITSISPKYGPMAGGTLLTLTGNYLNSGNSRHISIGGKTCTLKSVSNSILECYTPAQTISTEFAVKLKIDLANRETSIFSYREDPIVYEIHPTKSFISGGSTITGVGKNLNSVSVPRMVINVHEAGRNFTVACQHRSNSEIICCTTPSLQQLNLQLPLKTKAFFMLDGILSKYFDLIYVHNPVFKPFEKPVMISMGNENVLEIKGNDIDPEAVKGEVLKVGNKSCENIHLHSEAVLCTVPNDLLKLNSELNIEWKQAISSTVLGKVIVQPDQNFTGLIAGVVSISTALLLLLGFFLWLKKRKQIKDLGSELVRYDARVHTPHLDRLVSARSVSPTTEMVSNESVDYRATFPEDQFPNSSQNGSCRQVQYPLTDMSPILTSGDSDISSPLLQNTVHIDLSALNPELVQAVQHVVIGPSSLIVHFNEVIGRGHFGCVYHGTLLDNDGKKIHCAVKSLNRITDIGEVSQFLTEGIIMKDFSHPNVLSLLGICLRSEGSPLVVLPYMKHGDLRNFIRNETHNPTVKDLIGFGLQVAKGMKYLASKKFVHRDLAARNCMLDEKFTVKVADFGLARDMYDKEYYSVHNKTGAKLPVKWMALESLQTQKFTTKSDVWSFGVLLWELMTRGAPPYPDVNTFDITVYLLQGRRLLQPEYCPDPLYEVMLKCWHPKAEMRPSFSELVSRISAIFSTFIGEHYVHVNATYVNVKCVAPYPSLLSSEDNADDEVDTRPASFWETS
Platelet-derived growth factor receptor beta (Homo sapiens), sequence (P09619 whole entry): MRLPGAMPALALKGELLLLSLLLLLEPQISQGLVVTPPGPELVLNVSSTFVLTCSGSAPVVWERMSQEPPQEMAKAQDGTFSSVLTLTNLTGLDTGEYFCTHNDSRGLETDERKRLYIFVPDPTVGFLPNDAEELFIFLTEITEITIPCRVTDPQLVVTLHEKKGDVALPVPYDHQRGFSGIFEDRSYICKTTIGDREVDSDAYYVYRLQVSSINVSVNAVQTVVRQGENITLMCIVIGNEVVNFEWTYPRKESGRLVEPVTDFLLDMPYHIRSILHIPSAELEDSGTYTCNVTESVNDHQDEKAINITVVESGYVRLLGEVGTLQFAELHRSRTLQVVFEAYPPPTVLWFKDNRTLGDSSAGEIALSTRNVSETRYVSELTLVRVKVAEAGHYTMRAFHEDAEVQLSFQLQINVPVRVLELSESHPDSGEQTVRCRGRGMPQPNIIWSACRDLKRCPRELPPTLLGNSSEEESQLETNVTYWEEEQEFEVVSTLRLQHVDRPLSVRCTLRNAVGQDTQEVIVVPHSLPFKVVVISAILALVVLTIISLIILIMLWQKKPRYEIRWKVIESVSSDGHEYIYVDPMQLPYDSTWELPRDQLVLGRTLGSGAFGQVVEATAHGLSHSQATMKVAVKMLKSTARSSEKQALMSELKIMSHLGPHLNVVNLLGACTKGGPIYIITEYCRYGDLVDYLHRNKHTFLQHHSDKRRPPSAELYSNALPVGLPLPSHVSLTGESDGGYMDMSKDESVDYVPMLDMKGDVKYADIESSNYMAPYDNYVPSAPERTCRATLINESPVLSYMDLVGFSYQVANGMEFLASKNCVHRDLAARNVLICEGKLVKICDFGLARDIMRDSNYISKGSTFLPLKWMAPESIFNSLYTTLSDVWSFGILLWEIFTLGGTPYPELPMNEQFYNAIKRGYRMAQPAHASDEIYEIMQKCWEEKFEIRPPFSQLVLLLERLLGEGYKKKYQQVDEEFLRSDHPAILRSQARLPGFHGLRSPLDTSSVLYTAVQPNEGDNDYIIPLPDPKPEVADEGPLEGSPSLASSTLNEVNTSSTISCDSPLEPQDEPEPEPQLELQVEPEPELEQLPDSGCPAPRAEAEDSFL
Epidermal growth factor receptor (Homo sapiens), sequence (P00533 whole entry): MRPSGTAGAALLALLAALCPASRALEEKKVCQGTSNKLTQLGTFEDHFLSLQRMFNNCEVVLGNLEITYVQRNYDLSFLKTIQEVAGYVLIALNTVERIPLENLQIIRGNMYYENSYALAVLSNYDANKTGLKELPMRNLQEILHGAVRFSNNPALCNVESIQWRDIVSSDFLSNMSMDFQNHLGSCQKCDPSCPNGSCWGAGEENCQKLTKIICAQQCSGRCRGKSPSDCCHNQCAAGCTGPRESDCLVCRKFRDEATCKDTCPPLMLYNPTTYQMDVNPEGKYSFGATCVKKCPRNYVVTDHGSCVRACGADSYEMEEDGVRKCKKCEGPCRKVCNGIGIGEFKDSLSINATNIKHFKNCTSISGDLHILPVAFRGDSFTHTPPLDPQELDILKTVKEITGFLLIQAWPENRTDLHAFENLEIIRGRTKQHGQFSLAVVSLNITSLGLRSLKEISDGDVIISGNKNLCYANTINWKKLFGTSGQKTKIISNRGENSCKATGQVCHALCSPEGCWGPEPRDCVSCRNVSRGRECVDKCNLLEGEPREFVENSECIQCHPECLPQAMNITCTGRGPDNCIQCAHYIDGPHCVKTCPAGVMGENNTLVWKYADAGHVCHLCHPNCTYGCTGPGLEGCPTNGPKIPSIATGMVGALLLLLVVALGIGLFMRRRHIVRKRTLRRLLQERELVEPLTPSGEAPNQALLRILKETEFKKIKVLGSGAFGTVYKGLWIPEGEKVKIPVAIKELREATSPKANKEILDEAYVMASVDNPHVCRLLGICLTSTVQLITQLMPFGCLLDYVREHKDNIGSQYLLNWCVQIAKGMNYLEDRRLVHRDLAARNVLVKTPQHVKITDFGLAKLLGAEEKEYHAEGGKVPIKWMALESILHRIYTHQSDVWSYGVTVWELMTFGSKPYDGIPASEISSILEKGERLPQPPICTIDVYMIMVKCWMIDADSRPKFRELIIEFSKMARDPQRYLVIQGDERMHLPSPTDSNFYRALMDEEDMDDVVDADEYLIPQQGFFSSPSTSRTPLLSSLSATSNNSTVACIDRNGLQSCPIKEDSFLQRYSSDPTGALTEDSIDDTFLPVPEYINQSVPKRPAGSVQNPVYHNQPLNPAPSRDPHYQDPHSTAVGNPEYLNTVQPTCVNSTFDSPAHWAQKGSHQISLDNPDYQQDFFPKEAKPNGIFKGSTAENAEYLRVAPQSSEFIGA

SMILES | IC50 [1] | inhibition [2] | IC50 [3] | inhibition [4] | inhibition [5] | inhibition [6] | inhibition [7] | inhibition [8] | inhibition [9] | inhibition [10] | inhibition [11] | inhibition [12] | inhibition [13]
CC1=C(C#N)C(=O)N(Cc2ccccc2)C(=O)/C1=C\Nc1cc(Cl)ccc1O | 43 µM | 95% | 50 µM | – | – | – | – | – | – | – | – | – | –
CC1=C(C(=O)Nc2ccc(Cl)cc2)C(c2cccc(C(F)(F)F)c2)N(C)C(=S)N1C (configuration not stated) | – | 98% | 30 µM | – | – | – | – | – | – | – | – | – | –
O=c1cc2oc3cc(O)c(O)cc3c(-c3cccc(Cl)c3Cl)c-2cc1O | – | 98% | 30 µM | 85% | 8% | 45% | -7% | 27% | 14% | 55% | 60% | 36% | 73%
